Experimental data reported in PubChem BioAssay AID624398 (The Scripps Research Institute Molecular Screening Center, 2012).
The source made the active and inactive calls.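 How the source made its calls: active means estrogen-induced reporter signal reduced by at least 20%; inactive means reduction of reporter signal under 20%.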

Test system: not listed separately
Assay: suppression of estradiol-induced ERE reporter expression – BG1Luc4E2 ovarian carcinoma cells, luminescence, set 2, counter-screen for AHR activator project, late-stage follow-up (AID 624398)
Conditions: BG1Luc4E2 ERE-luciferase, estradiol-induced, luminescence, 24 h; at 10 µM; stronger effect = higher value
Summary of the method: (§1)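 Material: 2xERE luciferase reporter / Reagent: estradiol stimulus at 1 nM / Timing: compound and estradiol exposure 24 h at 37 °C / Signal: luciferase luminescence measured after cell lysis / Replication: triplicate wells for the 10 µM dose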
In the case of `Cc1csc(SCC(=O)Nc2ccccn2)n1`, the inhibition is reported as 12.2% (inactive).
In the case of `Cc1cc(Br)cc(C)c1Nc1ccnc(Nc2ccc(C#N)cc2)n1`, the inhibition is reported as 92.9%.
In the case of `CCOc1ccccc1NC(=O)c1ccc(C(=O)Nc2ccccc2OCC)nc1`, the inhibition is reported as -45.6% (inactive).
With `COc1ccc(Nc2cc(Cl)nc(N)n2)cc1OC` the inhibition was -18.4% (inactive).
In the case of `Nc1nc(Cl)cc(Nc2ccccc2F)n1`, the inhibition is reported as 8% (inactive).
For `O=C(CSc1nc2ccccc2s1)Nc1ccc(Cl)cn1`, the inhibition was 38.8%.
With `Cc1cccc(NC(=O)c2cc(-c3ccc(C)cc3O)n[nH]2)c1` the inhibition was -95.6% (inactive).
With `Cc1ccnc(NC(=O)CSc2nc3ccccc3s2)c1` the inhibition was 16.1% (inactive).
Compound `COc1ccc(-c2cc(-c3ccc(C)cc3O)[nH]n2)cc1` has an inhibition of 40.9%.
Compound `CCOC(=O)c1c(C)nn(-c2cc(Cl)ccc2Cl)c1C` has an inhibition of 29%.
For `CN(Cc1cc(-c2cccs2)n[nH]1)Cc1coc2ccccc2c1=O`, the inhibition was -31.1% (inactive).
With `Cc1cc(Nc2ccc(F)cc2)nc(N)n1` the inhibition was 15.8% (inactive).
With `O=C(CSc1nc(-c2ccc(F)cc2)cs1)Nc1ccccn1` the inhibition was -26.7% (inactive).
With `COc1ccc(NC(=O)c2ccc(C(=O)Nc3ccc(OC)cc3OC)nc2)c(OC)c1` the inhibition was 19.4% (inactive).
Work on `Cc1ccc(O)c(-c2cc(-c3ccccc3Cl)[nH]n2)c1` yielded an inhibition of 66.3%.
Compound `COc1ccc(O)c(-c2cc(-c3cccs3)[nH]n2)c1` has an inhibition of 43.1%.
`Cc1ccc(NC(=O)c2ccc(C(=O)Nc3ccc(C)cc3C)nc2)c(C)c1` showed an inhibition of 33.6%.
Compound `O=C(CSc1nc2ccccc2s1)Nc1ccccn1` has an inhibition of 79%.
For `Cc1cccc(C)c1NC(=O)c1ccc(C(=O)Nc2c(C)cccc2C)nc1`, the inhibition was -12.6% (inactive).
In the case of `Nc1nc(Cl)cc(Nc2ccc(Oc3ccccc3)cc2)n1`, the inhibition is reported as -6.3% (inactive).
`COc1ccc(Cl)cc1NC(=O)c1ccc(C(=O)Nc2cc(Cl)ccc2OC)nc1` gave an inhibition of 79.6%.
For `COc1ccc(Nc2cc(Cl)nc(N)n2)cc1`, the inhibition was -52.4% (inactive).

Test system: BG1Luc4E2 ERE-luciferase, estradiol-induced, luminescence, 24 h
Assay: as above
Conditions: not given
Summary of the method: as §1
Work on `Cc1ccc(-c2cc(-c3ccc(Cl)cc3)n[nH]2)c(O)c1` yielded an IC50 of 30 µM.
Work on `Cc1ccc(-c2cc(-c3ccc(F)cc3)n[nH]2)c(O)c1` yielded an IC50 of 20 µM.
